Our source for the yeast fitness values is the RNAGym collection of RNA variant scans (doi:10.1126/science.aae0568).

B1: tRNA (parent)
chain: GUUCCGUUGGCGUAAUGGUAACGCGUCUCCCUCCUAAGGAGAAGACUGCGGGUUCGAGUCCCGUACGGAACG

This sample holds only a part of the variants without activity.

The variants in this series derive from B1. Description: yeast fitness relative to wild type (ratio to wild type); higher = fitter; tRNA-Arg(CCU), competitive growth, 37 C, YPD. The procedure, abridged: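 A pool of Saccharomyces cerevisiae strains, each with a tRNA-Arg(CCU) gene variant at the native genomic locus, was competed in YPD at 37°C for 24 hours across six parallel replicates. The variants had been chemically synthesised at a 3% per-site mutation rate over 69 sites, and gene amplicons before and after competition were read by 100-nucleotide paired-end sequencing. Darwinian fitness relative to wild type rested on changes in genotype frequencies. Genotypes required ≥ 100 starting reads, and estimates < 0.5 were set to 0.5.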
Take A57C U59C: the yeast fitness was 0.613.

For the variant U59C C61A C66A, the yeast fitness is at most 0.5.

On to G58C C61U C66U, for which the yeast fitness was found to be 0.621.

Take U59A G67A: the yeast fitness was 0.799.

With C55A G67A, the yeast fitness was found to be 0.658.

With U59C C61U, the yeast fitness came out at 0.839.

Turning to A65G G68U, the yeast fitness was 0.809.

With A65G G68A, the yeast fitness is 0.924.

Take C61A G67A: the yeast fitness worked out at 0.582.

On to A57G A69U, for which the yeast fitness worked out at 0.943.

Take A57G A69C: the yeast fitness was determined as 0.799.

For C61U A70U, the yeast fitness is 1.04.

Turning to G63A A65C, the yeast fitness amounted to 0.942.

For the variant A65U C66A, the yeast fitness stood at 0.751.

As for C60G A69U, the yeast fitness was determined as 0.655.

As for C61G A65G C66U A69G, the yeast fitness is 0.646.

For C61U A69G A70C, the yeast fitness came out at 0.923.

In the case of U59A C66U, the yeast fitness is 0.815.

For U59A C66G, the yeast fitness was 0.669.

With C55G A57U C62U, the yeast fitness amounted to 0.544.

For the variant A65G A69U, the yeast fitness was found to be 0.993.

Take C55A A69C: the yeast fitness was 0.613.

Consider C60U U64C, for which the yeast fitness was determined as 0.833.

Consider C62A A65C, for which the yeast fitness was 0.766.

Take U59A C62G G67A: the yeast fitness is at most 0.5.

Take G56A G68A: the yeast fitness came to 1.04.

For G58A C66U, the yeast fitness turned out to be 0.981.

As for C55A U64A, the yeast fitness worked out at 0.619.

As for C61A A69G, the yeast fitness stood at 0.584.

On to C55A G56A, for which the yeast fitness was found to be 0.514.

For the variant C62U A69U, the yeast fitness amounted to 0.955.

Consider C60G C66A, for which the yeast fitness was 0.541.

In the case of C60G C66U, the yeast fitness was found to be 0.599.

For the variant G56C U59A, the yeast fitness stood at 0.663.

Turning to G58U A65G G67A, the yeast fitness is at most 0.5.

In the case of C55A A70G, the yeast fitness was 0.557.

C55U U59C: the yeast fitness stood at 0.683.

With U64C A70G, the yeast fitness came to 0.844.

Take U64C A70U: the yeast fitness was determined as 0.953.

For the variant G58A A65U, the yeast fitness was found to be 1.04.

Take G63A U64A: the yeast fitness came to 0.864.

Turning to C60A C66U G68C, the yeast fitness was at most 0.5.

For G56C A69U A70C, the yeast fitness was at most 0.5.

Turning to A57U A65C A69C, the yeast fitness was at most 0.5.

For the variant G58C G63C, the yeast fitness was 0.702.

On to U59A A65G, for which the yeast fitness amounted to 1.11.

As for C61A A70C, the yeast fitness was 0.694.

For the variant C55A A57C G58A, the yeast fitness is at most 0.5.

With C62U G63C A70C, the yeast fitness was at most 0.5.

Turning to G56A C61U, the yeast fitness came to 0.994.

As to C55A C62A, the yeast fitness was 0.518.

Consider C55G U59C C60U G67U, for which the yeast fitness worked out at 0.548.

With A57U G63C U64A A70U, the yeast fitness was 0.646.

Take G56C G58C C66U: the yeast fitness was 0.625.

In the case of G58A A65C G67A, the yeast fitness is 0.643.

For C55G G58C, the yeast fitness came out at 0.587.

A57U U59G C66U: the yeast fitness is at most 0.5.

As for C62G A65U A69U, the yeast fitness turned out to be 0.535.

With C62A A65U A70U, the yeast fitness was 0.531.

As for A57G U59C, the yeast fitness is 0.864.

Turning to A57G U59G, the yeast fitness was determined as 0.941.

For C62G A69U, the yeast fitness turned out to be 0.839.

For the variant C62G A69G, the yeast fitness was 0.819.

With G56A A57U, the yeast fitness amounted to 0.882.

For U64A A65U A70U, the yeast fitness was found to be 0.601.

Consider G58C C60U C66G, for which the yeast fitness is at most 0.5.

Regarding G56U A65U G68C, the yeast fitness was at most 0.5.

As for G56C C60A, the yeast fitness came to 0.587.

As for U59A C62U, the yeast fitness amounted to 0.922.

For the variant U59A A69U, the yeast fitness stood at 0.817.

Consider C55G G58A A69C, for which the yeast fitness was at most 0.5.

As for G63C A65U, the yeast fitness was 0.735.

As to G56U G58C, the yeast fitness amounted to 0.75.

Turning to G56U G58A, the yeast fitness is 0.589.

As to C62G G63C, the yeast fitness was 0.588.

G63C A69U: the yeast fitness is 0.709.

Regarding G63C A69C, the yeast fitness was 0.629.

Turning to A57G G58C, the yeast fitness is 1.03.

As to A57G G58A, the yeast fitness amounted to 1.01.

For C55U G63A A65G, the yeast fitness was at most 0.5.

For G56C C62G, the yeast fitness stood at 0.559.

Turning to G56C C62U, the yeast fitness stood at 0.913.

Regarding G58U C66A A70C, the yeast fitness stood at 0.665.

Take C60A C61U G63C C66U: the yeast fitness was at most 0.5.

On to A65U C66G G68C, for which the yeast fitness is at most 0.5.

Regarding G63A C66G, the yeast fitness amounted to 0.678.

For C55G A57U G67A, the yeast fitness was at most 0.5.

In the case of C60A A69C, the yeast fitness was determined as 0.752.

Consider C60A A69U, for which the yeast fitness worked out at 0.746.

For C55G U59A, the yeast fitness turned out to be 0.677.

G56C C62G G68C: the yeast fitness was found to be 0.56.

Take C55U C62U G67C: the yeast fitness is at most 0.5.

Regarding A57U C62A U64A, the yeast fitness was at most 0.5.

Take A65U A70U: the yeast fitness amounted to 1.11.

Turning to C61U C66G, the yeast fitness amounted to 0.706.

Regarding C61U C66U, the yeast fitness worked out at 0.929.

On to C60A A65G, for which the yeast fitness amounted to 0.573.

Take C61G C62G: the yeast fitness was 0.741.

Consider C61G C62A, for which the yeast fitness was found to be 0.503.

Regarding C62U C66G A70G, the yeast fitness turned out to be 0.574.

With A65C, the yeast fitness amounted to 1.01.

Turning to A65G, the yeast fitness was determined as 0.999.

Consider A65U, for which the yeast fitness was determined as 0.993.

Take G58C C60A A65C: the yeast fitness is at most 0.5.

C55U A70G: the yeast fitness is 0.705.

With C55U G67A, the yeast fitness was determined as 0.871.

On to A57G C60A C66G, for which the yeast fitness turned out to be 0.558.

For C62U G68A, the yeast fitness came to 0.838.

On to C62A A69G A70G, for which the yeast fitness came to 0.614.

Regarding G56A G58C C61G, the yeast fitness amounted to 0.707.

With C55G G67A, the yeast fitness was 0.729.

Regarding C62U A70U, the yeast fitness was determined as 0.996.

For the variant G58A C62U G63A, the yeast fitness stood at 0.621.

As for C62U G63C, the yeast fitness stood at 0.752.

Consider C62U G63A, for which the yeast fitness came to 0.719.

For A65G A70U, the yeast fitness stood at 0.943.

As for A65G A70G, the yeast fitness is 0.865.

On to C55U G63A, for which the yeast fitness turned out to be 0.643.

Turning to C62U C66A, the yeast fitness came to 0.686.

Consider C62U C66G, for which the yeast fitness turned out to be 0.731.

For the variant C62G U64A, the yeast fitness was determined as 0.695.

Consider C62G U64C, for which the yeast fitness stood at 0.97.

Take G58C U59C A70G: the yeast fitness was found to be 0.706.

In the case of U64C A69U, the yeast fitness was 1.07.

Regarding U64C A69C, the yeast fitness was 0.983.

As to A57G C62U, the yeast fitness is 0.781.

Turning to G56A G63A, the yeast fitness was 0.726.

On to U64C C66U, for which the yeast fitness is 0.958.

For the variant C55U C62U, the yeast fitness was found to be 0.708.

Regarding A65C A69C A70G, the yeast fitness was found to be 0.554.

Consider C55G C60G, for which the yeast fitness is at most 0.5.

C61A C66G: the yeast fitness was 0.572.

C60U C61G G67A: the yeast fitness was at most 0.5.

As to G63A A69U, the yeast fitness worked out at 0.856.

Take C55A C61U G68A A70G: the yeast fitness was at most 0.5.

For C62U A69G A70U, the yeast fitness came to 0.648.

For the variant C61G A65G, the yeast fitness turned out to be 0.713.

As to C61G A65C, the yeast fitness was 0.658.

For G56C A70G, the yeast fitness is 0.672.

With G56C A70U, the yeast fitness is 0.83.

With C62G G68C A70G, the yeast fitness is at most 0.5.

Consider G63C U64C, for which the yeast fitness was 0.969.

On to G58C A69G, for which the yeast fitness came out at 0.961.

U59C C60U: the yeast fitness turned out to be 0.704.

C55A G58A: the yeast fitness is 0.55.

As for C55A G58C, the yeast fitness is 0.534.

For C55U C66U, the yeast fitness worked out at 0.667.

For C60G C66G A69G, the yeast fitness came out at 0.593.

Turning to G58A G68A, the yeast fitness amounted to 0.899.

For C61G A70U, the yeast fitness turned out to be 0.772.

As to C61G A70G, the yeast fitness was determined as 0.685.

In the case of G56C G68A, the yeast fitness stood at 0.7.

With A57G A65G A69C, the yeast fitness stood at 0.7.

As to G56A C66G, the yeast fitness turned out to be 0.689.

On to C55A U59C, for which the yeast fitness is 0.647.

With A57U A65U G67A G68C, the yeast fitness was at most 0.5.

Consider C55A G63A, for which the yeast fitness worked out at 0.55.

In the case of A57G C62U G67A, the yeast fitness is at most 0.5.

Consider A57U G67C, for which the yeast fitness was determined as 0.817.

With C61U A65G, the yeast fitness turned out to be 1.07.

As to C61G G63C, the yeast fitness amounted to 0.532.

On to C62G A70C, for which the yeast fitness turned out to be 0.679.

Regarding C55A C66U, the yeast fitness came out at 0.694.

On to C55A C66G, for which the yeast fitness was at most 0.5.

U59A C60G: the yeast fitness worked out at 0.655.

In the case of C60A C62G A70C, the yeast fitness was at most 0.5.

With C55G C66G, the yeast fitness turned out to be 0.768.
